Data on ten compounds can be found in ChEMBL document CHEMBL1145773, “Design, synthesis, SAR, and molecular modeling studies of acylthiocarbamates: a novel series of potent non-nucleoside HIV-1 reverse transcriptase inhibitors structurally related to phenethylthiazolylthiourea derivatives” (J Med Chem, 2003).

Assay [1] concerns MT-4 (Homo sapiens). Briefly: Concentration required to reduce the viability of mock-infected MT-4 cells by 50% was determined by MTT method. The note with it: MT4. On the technique in general: Tetrazolium dyes change colour on reduction, which living cells bring about.
The test system of assay [2] is Human immunodeficiency virus 1. Briefly: Anti HIV-1 activity of selected N-acylthiocarbamates against Y181C resistant mutant. The class given is functional, organism-based. In a few lines: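 Acutely infected MT-4 cells (1 × 10⁴ cells/well) incubated at 37 °C with serial compound dilutions (DMSO stock, diluted in medium) and Y181C mutant virus (NIH N119; titer 1.3 × 10⁶ CCID₅₀/mL) dosed to cause full cytopathogenicity by day 4. Viability read by MTT; EC₅₀ = concentration giving 50% protection from virus-induced cytopathogenicity.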

The subject of assay [3] is MT4. Briefly: Selectivity index which is the ratio of CC50 and EC50 was determined. The class given is functional, Homo sapiens. In a few lines:
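MT-4 cells (1 × 10^4/well) were seeded with or without serial compound dilutions, then infected with HIV-1 IIIB at enough CCID50 for complete cytopathogenicity by day 4. Cultures were incubated at 37 °C and viability was read by MTT. […] Cytotoxicity was run in parallel on mock-infected cells, and SI = CC50/EC50. Data are means of three separate experiments.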

Assay [4] relates to Human immunodeficiency virus 1. Briefly: Concentration required to reduce the amount of p24 by 90% in HIV-1 infected C8166 cultures. The class given is functional, organism-based. Particulars: Human immunodeficiency virus 1, C8166. The procedure, abridged: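 C8166 cells (1 × 10^4/well) were infected with wt HIV-1 in the presence of graded compound concentrations, with DMSO stocks diluted in culture medium. After incubation at 37 °C, p24 antigen was measured by immunoenzymatic kit. EC90 is the concentration lowering p24 by 90%.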

For assay [5], the target named is Human immunodeficiency virus type 1 reverse transcriptase (Human immunodeficiency virus 1, UniProt Q72547). Briefly: Activity of selected HIV-1 N-acylthiocarbamates in enzyme assay against Virion-Associated reverse transcriptase. In a few lines: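 Virion-associated RT from stock virus disrupted with 0.5% NP-40. Incubation 60 min at 37 °C, then acid-insoluble radioactivity counted on glass fiber filters.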

The CC50 is the concentration giving 50% cytotoxicity. A low value points to harm at low concentration. As a reminder, the EC50 is the concentration at which the effect is half-maximal. A word on the EC90: it is the concentration needed for an effect of 90%. A word on the IC50: it is the concentration needed to halve the response being measured.

Molecules are shown by their SMILES. Where only a bound is given, the exact number is not on record here.

As for `O=C1c2ccccc2C(=O)N1CCOC(=S)N(C(=O)c1ccccc1)c1ccc(Cl)cc1`, in assay [1], the CC50 is greater than 200 µM. This compound yielded an EC50 in assay [2] greater than 100 µM. Moreover, the SI in assay [3] is listed as greater than 2000. This compound also registered an EC90 in assay [4] of 130 nM.
Compound `O=C1c2ccccc2C(=O)N1CCOC(=S)N(C(=O)c1cccs1)c1ccc([N+](=O)[O-])cc1` had a CC50 in assay [1] of 168 µM. Further, the EC50 in assay [2] amounted to 58 µM. Further, the SI in assay [3] stood at 16800.
On to `O=C1c2ccccc2C(=O)N1CCOC(=S)N(C(=O)c1cccs1)c1ccc(Cl)cc1`, for which, in assay [1], the CC50 is greater than 200 µM. The same compound yielded an EC50 in assay [2] of 1 µM. In assay [5], this compound returned an IC50 of 2500 nM. In assay [3], the SI is given as greater than 25000. The EC90 in assay [4] came out at 8 nM.
In turn, `O=C1c2ccccc2C(=O)N1CCOC(=S)N(C(=O)c1ccccc1)c1ccccc1` showed a CC50 in assay [1] greater than 200 µM. Moreover, the EC50 in assay [2] was greater than 100 µM. In addition, the SI in assay [3] was greater than 500. This compound also registered an EC90 in assay [4] of 800 nM.
As to `O=C1c2ccccc2C(=O)N1CCOC(=S)N(C(=O)c1ccco1)c1ccc([N+](=O)[O-])cc1`, the CC50 in assay [1] was 18 µM. In addition, the concentration giving a half-maximal response (EC50) in assay [2] turned out to be 14 µM. Moreover, in assay [3], the SI was determined as 2250. The same compound came in with an EC90 in assay [4] of 5 nM.
For `O=C1c2ccccc2C(=O)N1CCOC(=S)N(C(=O)c1ccco1)c1ccc(Cl)cc1`, the CC50 in assay [1] is 41 µM. The compound also registered an EC50 in assay [2] of 1.7 µM. Moreover, the IC50 in assay [5] was found to be 2300 nM. Besides, the SI in assay [3] is given as 5857. In assay [4], this compound had a 90% effect concentration (EC90) of 5 nM.
For the compound `CC(=O)Oc1ccccc1C(=O)N(C(=S)OCCOc1ccccc1)c1ccccc1`, the half-maximal cytotoxic concentration (CC50) in assay [1] is greater than 200 µM. Also, in assay [3], the SI was greater than 21.
`S=C(NCCc1ccccn1)Nc1ccc(Br)cn1` [TROVIRDINE]: the CC50 in assay [1] worked out at 60 µM. The same compound had an EC50 in assay [2] of 1.2 µM. Also, the IC50 in assay [5] came to 4200 nM. The SI in assay [3] was determined as 3000. The EC90 in assay [4] is 15 nM.
The compound `O=C1c2ccccc2C(=O)N1CCOC(=S)N(C(=O)c1ccc(Cl)cc1)c1ccc(Cl)cc1` came in with a CC50 in assay [1] greater than 100 µM. Besides, a half-maximal response in assay [2] (EC50) required 11.6 µM. Further, in assay [3], the SI is reported as greater than 4000. In assay [4], this compound returned an EC90 of 20 nM.
The compound `O=C(c1cccs1)N(C(=S)OCCOc1ccccc1)c1ccccc1` returned a CC50 in assay [1] of 125 µM. The SI in assay [3] came out at 14.5.
